Measured values from ChEMBL document CHEMBL3286129, “Optimization of peptidomimetic boronates bearing a P3 bicyclic scaffold as proteasome inhibitors” (Eur J Med Chem, 2014).
pKi: −log10 of the molar value.

Key:
SW-620 = assay: Growth inhibition of human SW620 cells; assay type: functional
NCI-H460 = assay: Growth inhibition of human NCI-H460 cells; assay type: functional
HL-60(TB) = assay: Growth inhibition of human HL-60(TB) cells; assay type: functional
[1] = Cytotoxicity against human melanoma cells assessed as cell growth at 10 uM relative to control; assay type: functional; details: read-out: Activity
Summary of the method: (§1)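 Single-concentration screen against a panel of human cancer cell lines. Each value is the mean percent growth across the cell lines of that tumour subpanel.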

SNB-75 = assay: Growth inhibition of human SNB75 cells; assay type: functional
[2] = Cytotoxicity against human colon cancer cells assessed as cell growth at 10 uM relative to control; assay type: functional; details: Cancer cell lines, read-out: Activity; summary of the method: as §1
DU-145 = assay: Growth inhibition of human DU145 cells; assay type: functional
SK-OV-3 = assay: Growth inhibition of human SKOV3 cells; assay type: functional
[3] = Growth inhibition of human Hs 578T cells; assay type: functional
T47D = assay: Growth inhibition of human T47D cells; assay type: functional
[4] = target: T1, Proteasome Macropain subunit MB1 (Homo sapiens, UniProt P28074); assay: Inhibition of chymotrypsin-like activity of 20S proteasome in human erythrocytes using Suc-Leu-Leu-Val-Tyr-AMC as substrate by fluorescence assay; details: read-out: Ki
T1 sequence (P28074 whole entry): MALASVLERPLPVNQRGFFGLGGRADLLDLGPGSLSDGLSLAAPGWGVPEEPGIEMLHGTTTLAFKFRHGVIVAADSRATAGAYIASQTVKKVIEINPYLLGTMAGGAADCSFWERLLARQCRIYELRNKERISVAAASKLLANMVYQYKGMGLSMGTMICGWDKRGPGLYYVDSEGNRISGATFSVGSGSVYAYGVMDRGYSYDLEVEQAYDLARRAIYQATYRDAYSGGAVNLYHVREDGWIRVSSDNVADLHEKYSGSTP

Malme-3M = assay: Growth inhibition of human MALME-3M cells; assay type: functional
SN12C = assay: Growth inhibition of human SN12C cells; assay type: functional
[5] = Growth inhibition of human MOLT4 cells; assay type: functional
[6] = Cytotoxicity against human NSCLC cells assessed as cell growth at 10 uM relative to control; assay type: functional; details: read-out: Activity; summary of the method: as §1
KM12 = assay: Growth inhibition of human KM12 cells; assay type: functional
SK-MEL-5 = assay: Growth inhibition of human SK-MEL-5 cells; assay type: functional
[7] = Growth inhibition of human UACC62 cells; assay type: functional; details: UACC-62
HCT-116 = assay: Growth inhibition of human HCT116 cells; assay type: functional
[8] = Growth inhibition of human UO31 cells; assay type: functional; details: UO-31
MDA-MB-435 = assay: Growth inhibition of human MDA-MB-435 cells; assay type: functional
M14 = assay: Growth inhibition of human M14 cells; assay type: functional
[9] = Growth inhibition of human NCI-ADR-RES cells; assay type: functional
[10] = target: T2, Proteasome Macropain subunit MB1 (Homo sapiens) (UniProt P28074); assay: Inhibition of chymotrypsin-like activity of 20S proteasome in human erythrocytes using Suc-Leu-Leu-Val-Tyr-AMC as substrate at 20 uM by fluorescence assay relative to control
T2 sequence (whole entry): T1 sequence (P28074 whole entry)
Summary of the method: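 Single inhibitor concentration, equivalent DMSO as negative control. AMC fluorescence read at ex 380/em 460 nm; percent inhibition of ChT-L activity.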

[11] = Growth inhibition of human OVCAR4 cells; assay type: functional
[12] = Growth inhibition of human SF295 cells; assay type: functional; details: SF-295
MDA-MB-468 = assay: Growth inhibition of human MDA-MB-468 cells; assay type: functional
SR = assay: Growth inhibition of human SR cells; assay type: functional
SF-268 = assay: Growth inhibition of human SF268 cells; assay type: functional
[13] = Cytotoxicity against human prostate cancer cells assessed as cell growth at 10 uM relative to control; assay type: functional; details: Cancer cell lines, read-out: Activity; summary of the method: as §1
[14] = Growth inhibition of human HCC2998 cells; assay type: functional; details: HCC 2998
CCRF-CEM = assay: Growth inhibition of human CCRF-CEM cells; assay type: functional
[15] = read-out: LC50 (the source's name)

What does the source list for `CC(C)C[C@H](NC(=O)CCn1ccc2ccccc2c1=O)B(O)O`?
GI50 (SW-620): 3 µM; LC50 (SW-620): 93.4 µM; TGI (SW-620): 12 µM; GI50 (NCI-H460): 13 µM; LC50 (NCI-H460): > 100 µM; TGI (NCI-H460): 56.2 µM; GI50 (HL-60(TB)): 2.69 µM; TGI (HL-60(TB)): 49.5 µM; CC50 (HL-60(TB); [15]): > 100 µM; growth at 10 µM [1]: 30.5%; GI50 (SNB-75): 2.94 µM; LC50 (SNB-75): 93.4 µM; TGI (SNB-75): 15.9 µM; growth at 10 µM [2]: 45.1%; GI50 (DU-145): 9.13 µM; TGI (DU-145): > 100 µM; CC50 (DU-145; [15]): > 100 µM; GI50 (SK-OV-3): 4.72 µM; LC50 (SK-OV-3): > 100 µM; TGI (SK-OV-3): 81.3 µM; GI50 [3]: 3.63 µM; TGI [3]: 48.7 µM; CC50 [3, 15]: > 100 µM; GI50 (T47D): 3.71 µM; TGI (T47D): 29.3 µM; CC50 (T47D; [15]): > 100 µM; pKi [4]: 7.29; GI50 (Malme-3M): 2.58 µM; TGI (Malme-3M): 9.89 µM; CC50 (Malme-3M; [15]): > 100 µM; GI50 (SN12C): 11.2 µM; TGI (SN12C): 55.4 µM; CC50 (SN12C; [15]): > 100 µM; GI50 ([5]; MOLT-4): 1.28 µM; TGI ([5]; MOLT-4): 5.94 µM; CC50 ([5]; MOLT-4, read-out: LC50 (the source's name)): > 100 µM; growth at 10 µM [6]: 60.3%; GI50 (KM12): 7.51 µM; LC50 (KM12): > 100 µM; TGI (KM12): 29.8 µM; GI50 (SK-MEL-5): 4.3 µM; LC50 (concentration killing 50% of cells) (SK-MEL-5): 83.7 µM; TGI (SK-MEL-5): 19 µM; GI50 [7]: 4.29 µM; LC50 (concentration killing 50% of cells) [7]: > 100 µM; TGI [7]: 24.9 µM; GI50 (HCT-116): 1.55 µM; LC50 (HCT-116): > 100 µM; TGI (HCT-116): 19.8 µM; GI50 [8]: 3.92 µM; LC50 [8]: > 100 µM; TGI [8]: 35.3 µM; GI50 (MDA-MB-435): 1.27 µM; TGI (MDA-MB-435): 2.81 µM; CC50 (MDA-MB-435; [15]): 6.24 µM; GI50 (M14): 4.23 µM; LC50 (concentration killing 50% of cells) (M14): > 100 µM; TGI (M14): > 100 µM; GI50 [9]: 67.1 µM; LC50 [9]: > 100 µM; TGI [9]: > 100 µM; inhibition [10]: > 40%; GI50 ([11]; OVCAR-4): 17 µM; TGI ([11]; OVCAR-4): > 100 µM; CC50 ([11]; OVCAR-4, read-out: LC50 (the source's name)): > 100 µM; GI50 [12]: 3.78 µM; LC50 [12]: 83.3 µM; TGI [12]: 19.6 µM; GI50 (MDA-MB-468): 1.38 µM; TGI (MDA-MB-468): 7.08 µM; CC50 (MDA-MB-468; [15]): > 100 µM; GI50 (SR): 1.7 µM; TGI (SR): 28.9 µM; CC50 (SR; [15]): > 100 µM; GI50 (SF-268): 5.69 µM; LC50 (SF-268): > 100 µM; TGI (SF-268): 30.4 µM; growth at 10 µM [13]: 57.8%; GI50 [14]: 6.08 µM; LC50 [14]: 66.4 µM; TGI [14]: 21.3 µM; GI50 (CCRF-CEM): 2.02 µM; TGI (CCRF-CEM): 25.4 µM; CC50 (CCRF-CEM; [15]): > 100 µM
